Source: PubChem (several laboratories)
PolyA inh – yeast polyadenylation inhibition; S. cerevisiae SKY197-pL101 polyadenylation reporter, beta-gal luminescence; efflux-impaired pdr1/pdr3 knockout yeast; score 100 = 6 SD above DMSO; activity score, % at 12 µM; 0.02% of 300,000 active;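 active = lowest replicate activity score at least 50, where 100 means six control SD above control mean; inconclusive = lowest score under 50 but half or more replicates reach 50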;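 also: yeast exposed to compound for 9 h at 30 °C; higher score means more reporter readthrough which indicates perturbed polyadenylation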
T cruzi repl – blocks replication of Trypanosoma cruzi. T. cruzi beta-gal in NIH3T3, luminescence, 90 h. inhibition, % (test concentration not listed). 1.4% of 300,000 active;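 active = mean inhibition across valid replicates above about 55%, limit read from the data; inconclusive = mean below that limit but half or more replicates reach it; inactive = mean below it, under half of replicates reach it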;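 also: signal also drops with host cell toxicity which is not excluded here; 0% = plate median of DMSO wells and 100% = zero luminescence signal; higher percent means less beta-gal luminescence so fewer parasites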
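Test system: β-gal T. cruzi (Tulahuen C4) inside NIH/3T3 cells / Quantity: 5,000 cells/well / Measured by: luminescence from GalScreen with 0.05% NP40, read after 60 min / Medium: DMEM plus 2% FBS / Measure: parasite load inhibition, % / Reagent: Tulahuen C4 trypomastigotes, 5000/well / Schedule: co-culture of at least 90 h after 3 h attachment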
Efflux pump mplx – inhibitors of Candida antifungal efflux pumps expressed in yeast | inhibition, % at 10 µM | S. cerevisiae Candida pump triplex, Nile Red efflux | 0.44% of 330,000 active;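 active = plate passing quality check with inhibition over a set limit, or well fluorescence over plate mean plus 4 SD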;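 also: Nile Red retained in pooled yeast measured as flow cytometry median fluorescence; 0% = buffer negative control and 100% = Enniatin B positive control; higher means more Nile Red kept so more efflux inhibition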
AI-2 QS mod – Vibrio harveyi AI-2 quorum sensing modulation | AID 2094 | Vibrio harveyi JMH597 AI-2 luminescence/OD600 ratio, 9 h; stronger effect = lower value; strain lacks LuxN and CqsS sensors; 0 = neutral-control median | 0.4% of 300,000 active | activity change, % at 7.5 µM; in the data active = activity change below about -75%, passing the limit was not always enough; inconclusive = no clear call, values can overlap the other calls;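 also: luminescence divided by OD600 gain over 9 h not by final OD600 alone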
HDAC3 inhib – human HDAC3 inhibition; recombinant HDAC3, fluorogenic peptide/trypsin coupled, fluorescence; inhibition, % at 8.3 µM; 0.15% of 320,000 active; AID 2718; in the data active = inhibition above about 26%, passing the limit was not always enough; inconclusive = no clear call, values can overlap the other calls
Target sequence (O15379 whole entry, looked up): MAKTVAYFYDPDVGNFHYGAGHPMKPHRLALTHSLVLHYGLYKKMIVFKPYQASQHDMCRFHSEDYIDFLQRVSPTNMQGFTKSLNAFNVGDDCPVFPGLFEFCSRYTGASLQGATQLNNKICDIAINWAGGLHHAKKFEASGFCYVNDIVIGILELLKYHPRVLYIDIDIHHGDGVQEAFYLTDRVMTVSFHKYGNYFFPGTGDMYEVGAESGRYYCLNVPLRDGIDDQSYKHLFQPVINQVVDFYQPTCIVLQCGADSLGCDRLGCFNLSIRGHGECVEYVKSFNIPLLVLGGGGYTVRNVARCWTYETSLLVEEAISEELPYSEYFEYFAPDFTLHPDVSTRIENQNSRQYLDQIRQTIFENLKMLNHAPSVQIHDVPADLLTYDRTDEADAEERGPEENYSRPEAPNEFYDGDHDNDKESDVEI
Active calls of the source: *; ? = inconclusive; · = no result given; ! = a repeat was not active. A selection: hits, their analogues and other compounds. The true share with any hit is near 2.2%.

SMILES	PolyA inh	T cruzi repl	Efflux pump mplx	AI-2 QS mod	HDAC3 inhib
Cc1ccc(C)c(N2CCN(C(=O)CCC(=O)N3CCOc4ccc(Cl)cc43)CC2)c1	10.1	55.3*	-0.1	40.5	9.2
CCOC(=O)C1=C(C)N(CCCC(=O)O)C(=O)NC1C(CC)CC (configuration not stated)	11.9	-26.1	0.0	13.5	0.1
COc1ccc(C(NC(C)=O)c2cc(Cl)c3cccnc3c2O)cc1OC (configuration not stated)	-22.2	57.5*	0.0	21.7	-3.5
CN(CC1CCCN(CCc2ccccc2F)C1)C(=O)c1ccoc1 (configuration not stated)	-5.0	31.4	0.1	4.3	1.1
COc1ccc(-c2cn(-c3ccccc3)c3[n+]2CCS3)cc1	9.8	58.1*!	-0.2	12.6	5.4
CN(C)C1CCN(Cc2cc(COCc3ccccc3)c3cccnc3c2O)C1 (configuration not stated)	·	·	-0.3	·	3.5
O=[N+]([O-])c1ccc2c(c1)ncn2-c1ccccc1	-12.7	-7.3	0.0	4.0	1.3
COc1cccc(/C=N/Nc2nccnc2Cl)c1O	-11.4	34.0	·	?	·
C=CCn1c(O)c(N=NC(=S)Nc2ccc(OC)c(Cl)c2)c2ccccc21	11.7	57.1*	-0.4	19.4	3.4
O=C(Nc1ccc(F)cc1F)N1CCCCC1c1cccnc1 (configuration not stated)	6.5	56.8*	0.1	16.3	-9.4
COc1ccc(C(CNC(=O)c2oc3cc(Br)ccc3c2C)N2CCCCC2)cc1 (configuration not stated)	1.1	4.7	0.0	4.0	4.2
CC(Sc1nc(-c2ccccc2)cc(C(F)(F)F)n1)C(=O)Nc1sc2c(c1C#N)CCC2 (configuration not stated)	-10.5	55.6*	-0.1	9.1	-1.5
COc1ccc(C(=O)c2ccc(N3CCN(C(=O)c4ccc(F)cc4)CC3)c(F)c2)cc1Br	17.8	61.3*	0.1	16.0	6.3
C/C(=N\NC(=O)c1ccccc1Cl)c1ccccn1	16.0	54.6*	-0.3	4.4	0.8
O=C(CN1C(=O)NC2(CCCc3ccccc32)C1=O)NCc1cccs1 (configuration not stated)	·	·	0.2	·	-8.5
CS(=O)c1ccccc1-c1nc(-c2cccc(Cl)c2)no1 (configuration not stated)	-32.8	2.2	-0.5	24.1	4.8
O=C(Nc1ncc(Cc2cccc(C(F)(F)F)c2)s1)c1ccc(-c2cccc([N+](=O)[O-])c2)o1	-3.8	61.8*	0.4	12.9	3.7
COC(=O)[C@H]1[C@H]2C[C@@H]3c4[nH]c5cc(OC)ccc5c4CCN3C[C@H]2C[C@@H](OC(=O)c2ccc(N)cc2)[C@@H]1OC	13.9	57.9*	0.0	0.9	-12.5
c1ccc(-c2cc(-c3nnc4n3N=C(c3ccc5ccccc5c3)CS4)[nH]n2)cc1	-11.2	58.8*	0.3	16.7	-0.6
O=C(N/N=C/c1coc2ccc(Cl)cc2c1=O)c1cc(O)cc(O)c1	1.4	-24.7	-0.1	40.9	15.7
CCN(CC)c1ccc(/C=C/c2nc3ccccc3s2)cc1	-12.1	27.0	1.0*	30.6	4.0
C#CCOCCOCCOCCNc1nc(N2CCN(C(=O)CCCCCCCCCCNC(=O)[C@H](CO)n3cc(CCCSC)nn3)CC2)nc(N2CCN(C(=O)CCCCCCCCCCNC(=O)[C@H](CO)n3cc(CCCSC)nn3)CC2)n1	-7.6	6.5	0.4	-0.8	-9.2
O=C(NNC(=S)NCc1ccc(Cl)cc1)c1cccnc1	6.5	-14.1	-0.2	-49.7	8.1
Cn1c(CN2CCCC2)nc2cc(NC(=O)COc3ccc([N+](=O)[O-])cc3)ccc21	10.6	2.6	0.1	14.2	9.1
Cc1cc(=O)n2ccsc2n1	26.0	-4.4	0.6	-1.4	·
SMILES	PolyA inh	T cruzi repl	Efflux pump mplx	AI-2 QS mod	HDAC3 inhib
COc1ccc2ccccc2c1C1CC(=O)N2CN(C3CCCCC3)CSC2=C1C#N (configuration not stated)	9.9	11.9	0.1	18.8	42.7*
COc1ccccc1NC(=O)NCC(=O)Nc1ccc(F)c(F)c1	10.6	8.6	-0.1	1.3	-3.2
CCOC(=O)c1cnc2c(C)cc(C)cc2c1NCCCN1CCOCC1	23.0	0.4	0.0	-6.2	-0.1
c1ccc(-c2nc(N3CCCCCC3)c3ccccc3n2)nc1	-11.5	63.5*	-0.1	37.7	14.0
O=C(Nc1nc(-c2ccccc2)cs1)c1cccs1	10.1	10.2	0.1	-1.4	12.1
COc1cc(C(=O)Nc2ccncc2)cc(OC)c1OC	-8.7	-10.6	-0.1	-2.3	0.2
O=C(c1ccc(Cl)cc1)C1CCCN(Cc2cccn2-c2cccnc2)C1 (configuration not stated)	6.1	58.1*	0.2	15.1	-0.7
Cc1cccc(Cn2nnc3c2C(=O)c2ccccc2C3=O)c1	-31.6	61.0*	-0.1	26.6	-1.1
O=C(/C=C/c1cccs1)NC(=S)Nc1ccccc1	-14.1	-0.4	0.0	-77.5*	7.7
Cc1ccc(-n2c(SCC(=O)c3c(N)n(C)c(=O)n(C)c3=O)nc3sc4c(c3c2=O)CCCC4)c(C)c1	-3.1	68.0*	0.1	0.2	-1.1
CCCc1ccc(C(=O)NNc2ccccc2F)cc1	1.4	7.0	-0.1	29.1	-0.5
Cc1ccc(CN2CCN(Cc3cccc4c3OCO4)CC2CCO)cc1 (configuration not stated)	6.0	89.6*	-0.1	0.6	0.1
N#Cc1c(N)nc(SCc2ccncc2)c(C#N)c1-c1cccs1	11.4	64.4*	-0.1	37.5	-8.3
O=S(=O)(c1ccc(Cl)cc1)N1CCC(n2cnc3cc(C(F)(F)F)ccc32)CC1	0.5	55.7*	0.1	14.0	17.9
O=C(/C=C/c1ccco1)NC(=S)Nc1ccccc1	-15.3	-15.8	0.0	-77.3*	6.8
COC(=O)C1=C(C)N(C)C(=O)NC1c1c(OC)ccc2ccccc12 (configuration not stated)	-7.9	-4.6	0.1	30.9	2.4
O=S(=O)(C/C(=C/CO)S(=O)(=O)c1ccccc1)c1ccccc1	-3.9	61.9*	0.2	-23.7	-3.0
Cc1cc(C)n2nc(C(=O)NCc3cccc(C(F)(F)F)c3)nc2n1	-10.5	75.8*	0.2	22.0	2.9
COC(=O)c1sc(N/N=C/c2ccc(C(C)C)cc2)nc1C	-12.9	64.2*	0.8	12.6	-7.9
Clc1ccc(CSc2ccc(-c3ccco3)nn2)cc1	-2.0	3.9	0.8	-35.3	2.5
Cc1nn2c(=O)cc(CSCC(=O)Nc3ccccc3Cl)nc2s1	20.0	-10.0	-0.1	16.0	·
C/C(=N\NC(=O)c1ccc(Cl)c(Cl)c1)c1ccccn1	-16.0	59.6*	-0.1	9.2	3.1
CNC1=C(N(C(C)=O)c2ccc(Br)cc2)C(=O)c2ccccc2C1=O	-13.4	70.3*	-0.1	30.4	-1.7
